# Values joined by “and” are separate entries in the source; they are usually repeats but may differ in a detail not shown here. Equal entries are not always repeated. Where two headings read alike, the source gives them in different places. Marks after values point to notes of the source that are not given here.
# Experiments:
# [1] = ARIADME phase I pharmacokinetics/bioavailability study; type: in vivo, human; details: for Cmax: healthy male subjects; for CL renal: plasma and urine, CLR; for half-life: t½; for AUC(0-inf): AUC0–inf; for AUC(0-t): AUC0–tlast; for tmax: median (range)
# Method in brief: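 Six healthy fasted men took one oral 300 mg tablet, then a 100 µg IV 14C-microtracer as a 15-min infusion ending 3 h post-dose. Six others took an oral 14C-dose of 300 mg in aqueous propylene glycol solution (≤ 6.3 MBq). Oral plasma levels were measured by validated HPLC-MS, and IV levels by LC fractionation with accelerator MS. Values are geometric mean (CV%).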
# [2] = type: in vivo, human; details: for RLIN, linearity factor (ratio of multiple-dose AUC0–12 to single-dose AUC): 600 mg BID with food; for RAAUC, accumulation ratio based on AUC0–12 / RACmax, accumulation ratio based on Cmax: multiple (day 7) vs single (day 1) dosing, 600 mg BID; for trough concentrations reached steady-state levels after: BID treatment 600 mg
# Method in brief: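 Fifteen healthy men took 600 mg (two 300 mg tablets) 30 min after starting a standardized meal on day 1, then twice daily on days 4–7. Plasma was sampled to 72 h after the single dose, at trough on days 4–6, and to 12 h on day 7. Samples underwent solid-phase extraction and LC-MS/MS. Accumulation ratios compared multiple- with single-dose AUC0–12 and Cmax. RLIN was multiple-dose AUC0–12 over single-dose AUC0–inf.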
# [3] = type: in vivo, human; details: for Cmax increase vs healthy subjects / exposure (AUC0–48) increase vs healthy subjects: single 600 mg with food
# Method in brief: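 Open-label, parallel-group, multicenter trial in men aged 45–79. Groups were Child–Pugh B cirrhosis, severe renal impairment (eGFR 15–29 mL/min/1.73 m2, MDRD equation), and age- and weight-matched healthy controls. Each took two 300 mg tablets 30 min after starting a standardized breakfast. Plasma was sampled pre-dose to 48 h and assayed by validated LC-MS/MS. Parameters used total and unbound concentrations.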
# [4] = Solubility in fed vs fasted state simulated intestinal fluid; type: physicochemical; details: in vitro data (data on file)
# [5] = system: plasma proteins; experiment: In vitro plasma protein binding; type: in vitro ADME; details: human plasma (data on file)
# [6] = nonmetastatic CRPC, cited from earlier work
# [7] = system: patients with nonmetastatic castration-resistant prostate cancer (CRPC); details: 600 mg BID, cited from earlier work
# [8] = system: plasma proteins; type: in vitro ADME, human; details: ex vivo samples after single oral administration of darolutamide 600 mg
# Method in brief: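 Unbound fractions of the parent, both diastereomers and keto metabolite were measured by equilibrium dialysis. Plasma came from healthy male subjects and from non-cancer patients with moderate hepatic or severe renal impairment, after a single oral 600 mg dose taken with food.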
# [9] = cited from earlier work
# [10] = Day 1 (single dose) 600 mg oral with food, median (range)
# [11] = Day 7 (multiple doses) 600 mg BID oral with food, median (range)
# [12] = 100 µg IV 14C-microtracer, 15-min infusion, geometric mean (CV%)
# [13] = male, human, plasma, iv, 100 µg
# [14] = male, human, plasma, po, 300 mg, single 300 mg oral 14C-solution, fasted, geometric mean (CV%)
# [15] = male, human, plasma, po, 300 mg, single 300 mg oral tablet, fasted, geometric mean (CV%)
# [16] = male, human, plasma, po, 600 mg
# [17] = moderate hepatic impairment (Child–Pugh class B)
smiles,measurement,setting,value
"C[C@@H](Cn1ccc(-c2ccc(C#N)c(Cl)c2)n1)NC(=O)c1cc([C@@H](C)O)[nH]n1 [(S,R)-darolutamide]","clearance, (S,R)-darolutamide higher vs (S,S)-darolutamide",[1]; after the IV dose,2.9 fold
same,"RLIN, linearity factor (ratio of multiple-dose AUC0–12 to single-dose AUC)",[2],0.9
same,Terminal t½,"[2]; Day 1 (single dose) 600 mg oral with food, geometric mean/geometric CV% (range)",14.5 h
same,tmax,[2]; [10],3.97 (1.02–6.02) h
same,tmax,[2]; [11],3.00 (0.967–4.00) h
same,"RAAUC, accumulation ratio based on AUC0–12",[2],1.2
same,"RACmax, accumulation ratio based on Cmax",[2],1.2
"C[C@H](O)c1cc(C(=O)N[C@@H](C)Cn2ccc(-c3ccc(C#N)c(Cl)c3)n2)n[nH]1 [(S,S)-darolutamide]","RLIN, linearity factor (ratio of multiple-dose AUC0–12 to single-dose AUC)",[2],1.1
same,tmax,[2]; [10],5.98 (2.50–8.00) h
same,tmax,[2]; [11],3.98 (0.00–6.02) h
same,"RAAUC, accumulation ratio based on AUC0–12",[2],2.3
same,"RACmax, accumulation ratio based on Cmax",[2],2.0
CC(O)c1cc(C(=O)N[C@@H](C)Cn2ccc(-c3ccc(C#N)c(Cl)c3)n2)[nH]n1 (stereo partly shown) [Darolutamide],AUC0–inf,[1]; [12],"13,645 (39.5)^a h⋅pg eq/mL"
same,fraction absorbed based on amount of total 14C-radioactivity excreted in urine,[1]; 300 mg oral solution,127%
same,fraction absorbed based on plasma AUC of total 14C-radioactivity,[1]; 300 mg oral solution,109%
same,Cmax,[1]; [12],4127 (27.4)^a pg eq/mL
same,CL renal,"[1]; male, human, po, 300 mg, single 300 mg oral 14C-solution, fasted, geometric mean (CV%)",7.73 mL/min
same,CL renal,"[1]; male, human, po, 300 mg, single 300 mg oral tablet, fasted, geometric mean (CV%)",6.52 mL/min
same,Vd,[1]; [13],119 L
same,clearance,[1]; [13],116 mL/min
same,half-life,"[1]; male, human, plasma, iv, 100 µg, 100 µg IV 14C-microtracer, 15-min infusion, geometric mean (CV%)",708 min
same,AUC(0-inf),[1]; [14],45600 ng·h/mL
same,AUC(0-inf),[1]; [15],12900 ng·h/mL
same,AUC(0-t),[1]; [14],45300 ng·h/mL
same,AUC(0-t),[1]; [15],12400 ng·h/mL
same,Cmax,"[1]; male, human, plasma, po, 300 mg, Cmax, single 300 mg oral 14C-solution, fasted, geometric mean (CV%)",3820 ng/mL
same,Cmax,"[1]; male, human, plasma, po, 300 mg, Cmax, single 300 mg oral tablet, fasted, geometric mean (CV%)",800 ng/mL
same,bioavailability,"[1]; male, human, plasma, po, 300 mg, F (absolute oral bioavailability), single 300 mg oral 14C-solution, fasted, geometric mean (CV%)",98.9%
same,bioavailability,"[1]; male, human, plasma, po, 300 mg, F (absolute oral bioavailability), single 300 mg oral tablet, fasted, geometric mean (CV%)",29.9%
same,Vd/F,[1]; [14],101 L
same,Vd/F,[1]; [15],514 L
same,bioavailability,"[1]; male, human, plasma, po, 300 mg, absolute bioavailability, single 300 mg oral solution, fasted",98.9%
same,tmax,"[1]; male, human, plasma, po, 300 mg, single 300 mg oral 14C-solution, fasted",1.58 h
same,tmax,"[1]; male, human, plasma, po, 300 mg, single 300 mg oral tablet, fasted",3.5 h
same,half-life,[1]; [14],636 min
same,half-life,[1]; [15],918 min
same,CL/F,"[1]; single 300 mg oral 14C-solution, fasted, geometric mean (CV%)",110 (21.3) mL/min
same,absolute bioavailability,"[1]; single 300 mg oral solution, fasted",~ 100%
same,CL/F,"[1]; single 300 mg oral tablet, fasted, geometric mean (CV%)",388 (36.2) mL/min
same,"mean AUC0–inf, oral solution higher than tablet formulation","[1]; single 300 mg, fasted",3.5 fold
same,"mean Cmax, oral solution higher than tablet formulation","[1]; single 300 mg, fasted",4.8 fold
same,absolute bioavailability based on AUC0–inf,"[1]; single 300-mg oral tablet, fasted state, IV microtracer as reference",~ 30%
same,mean whole blood:plasma ratio of total 14C-radioactivity,[1]; single oral solution dose,0.7
same,"RLIN, linearity factor (ratio of multiple-dose AUC0–12 to single-dose AUC)",[2],1.1
same,trough concentrations reached steady-state levels after,[2],1 days
same,tmax,[2]; [10],5.97 (2.50–7.95) h
same,tmax,[2]; [11],3.98 (2.00–5.98) h
same,half-life,"[2]; male, human, plasma, oral, 600 mg",780 min
same,AUC(0-inf),[2]; [16],26200 ng·h/mL
same,half-life,[2]; [16],696 min
same,tmax,"[2]; male, human, plasma, po, 600 mg, median time to peak concentration, oral tablet, single dosing of 600 mg",4 to 6 h
same,"RAAUC, accumulation ratio based on AUC0–12",[2],2.1
same,"RACmax, accumulation ratio based on Cmax",[2],1.9
same,mean peak plasma concentration,"[2]; single oral dose 600 mg with food, healthy male subjects",1.77 µg/mL
same,time to steady state,[2]; twice-daily dosing,approximately 2 days
same,tmax,"[3]; Moderate hepatic impairment, single oral 600 mg with food, median (range)",4.00 (4.00–8.00) h
same,tmax,"[3]; Severe renal impairment, single oral 600 mg with food, median (range)",4.00 (3.00–12.0) h
same,tmax,[3]; [16],4 h
same,terminal t½ compared with healthy subjects,[3]; moderate hepatic impairment,did not change
same,Cmax increase vs healthy subjects,[3]; [17],1.5 fold
same,exposure (AUC0–48) increase vs healthy subjects,[3]; [17],1.9 fold
same,terminal t½ vs healthy subjects,[3]; severe renal impairment,prolonged
same,Cmax increase vs healthy subjects,[3]; severe renal impairment,1.6 fold
same,exposure (AUC0–48) increase vs healthy subjects,[3]; severe renal impairment,2.5 fold
same,solubility in fed vs fasted state simulated intestinal fluid,[4],improved solubility
same,mean free (unbound) fraction,[5],~ 8% and 8%
same,exposure vs patients with normal organ function,[6]; patients with mild hepatic impairment,not higher
same,exposure vs patients with normal organ function,[6]; patients with mild or moderate renal impairment,at most only slightly higher
same,overall survival hazard ratio vs placebo,"[7]; 95% confidence interval 0.53–0.88, p = 0.003",0.69
same,metastasis-free survival,[7]; p < 0.001 vs placebo,40.4 months
same,mean free (unbound) fraction in plasma,[8],7.8%
same,absolute bioavailability of tablet given with food,[9],60–75%
"CC(=O)c1cc(C(=O)N[C@@H](C)Cn2ccc(-c3ccc(C#N)c(Cl)c3)n2)[nH]n1 [Keto-darolutamide, keto-darolutamide]",metabolite:parent total concentration ratio based on AUC0–inf,[1]; IV microtracer dose,1.50
same,metabolite:parent total concentration ratio based on AUC0–inf,[1]; oral solution dose,2.06
same,metabolite:parent total concentration ratio based on AUC0–inf,[1]; oral tablet dose,1.67 and 1.7
same,"RLIN, linearity factor (ratio of multiple-dose AUC0–12 to single-dose AUC)",[2],1.2
same,trough concentrations reached steady-state levels after,[2],1 days
same,tmax,[2]; [10],4.00 (2.50–6.02) h
same,tmax,[2]; [11],3.00 (1.48–5.97) h
same,plasma exposure of keto-darolutamide vs darolutamide,[2]; after single and multiple dosing of darolutamide,approximately twofold higher
same,"RAAUC, accumulation ratio based on AUC0–12",[2],2.2
same,"RACmax, accumulation ratio based on Cmax",[2],2.0
same,plasma exposure (AUC0–48) vs healthy subjects,"[3]; patients with renal or hepatic impairment, increase less pronounced than for darolutamide",increased
same,mean free (unbound) fraction,[5],0.2% and < 1%
same,mean free (unbound) fraction in plasma,[8],0.12%
